Measurements as given in ChEMBL document CHEMBL3425508, “Discovery of potent hexapeptide agonists to human neuromedin u receptor 1 and identification of their serum metabolites” (ACS Med Chem Lett, 2015).
Blank lines part the entries; values can stand above or below the compound they belong to. The source made the active and inactive calls. No cut-off for these calls is given here. Non-standard residues stand in square brackets, D forms with d. Residues, ends and D or L forms follow the SMILES beside them. *: point of attachment. Propanoyl(3-(3-pyridyl)) = O=C(CCc1cccnc1)*; Phe(4-F) = N[C@@H](Cc1ccc(F)cc1)C(=O)O; 2Nal = N[C@@H](Cc1ccc2ccccc2c1)C(=O)O; Acetyl(2-thienyl) = O=C(Cc1cccs1)*; Hydrocinnamoyl = O=C(CCc1ccccc1)*; 4Pal = N[C@@H](Cc1ccncc1)C(=O)O; 2Thi = N[C@@H](Cc1cccs1)C(=O)O; PhAc = O=C(Cc1ccccc1)*; X1 = O=C(CCc1cccs1)*

Assays:
[1] = system: Serum; assay: Retention time in 25% rat serum treated with 1 mM (S)-2-((S)-2-((S)-1-((S)-2-((S)-2-((S)-3-(1H-indol-3-yl)-2-(2-(thiophen-2-yl)acetamido)propanamido)-3-(4-fluorophenyl)propanamido)-5-guanidinopentanoyl)pyrrolidine-2-carboxamido)-5-guanidinopentanamido)succinamide incubated for 30 mins at 37 degC by RP-HPLC method; assay type: ADME, cell-free; settings: 0.5 h
Method in brief: (§1)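 Peptides incubated in 25% rat serum at 37 °C and sampled over time (10, 30, 60 min). Samples extracted on Sep-Pak C18 cartridges and analysed by C18 RP-HPLC with UV detection at 220 nm. Metabolites identified by mass spectrometry. Recovery of intact peptide measured at 10 or 60 min, in triplicate.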

[2] = system: Serum; assay: Drug level in 25% rat serum treated with 1 mM (S)-2-((S)-2-((S)-1-((6S,9S,12S)-12-((1H-indol-3-yl)methyl)-1-amino-9-benzyl-1-imino-8,11,14-trioxo-15-(thiophen-2-yl)-2,7,10,13-tetraazapentadecanecarbonyl)pyrrolidine-2-carboxamido)-5-guanidinopentanamido)succinamide assessed as compound formation at 37 degC by RP-HPLC method; assay type: ADME, cell-free; method in brief: as §1
[3] = target: Neuromedin-U receptor 2 (Homo sapiens, UniProt Q9GZQ4); assay: Agonist activity at human NMUR2 expressed in CHO cells assessed as intracellular calcium flux at 1 and 10 nM by Fluo-4 AM dye based fluorometric imaging method relative to 1000 nM human neuromedin U; assay type: functional, cell-based
Chain of Neuromedin-U receptor 2 (Q9GZQ4 whole entry): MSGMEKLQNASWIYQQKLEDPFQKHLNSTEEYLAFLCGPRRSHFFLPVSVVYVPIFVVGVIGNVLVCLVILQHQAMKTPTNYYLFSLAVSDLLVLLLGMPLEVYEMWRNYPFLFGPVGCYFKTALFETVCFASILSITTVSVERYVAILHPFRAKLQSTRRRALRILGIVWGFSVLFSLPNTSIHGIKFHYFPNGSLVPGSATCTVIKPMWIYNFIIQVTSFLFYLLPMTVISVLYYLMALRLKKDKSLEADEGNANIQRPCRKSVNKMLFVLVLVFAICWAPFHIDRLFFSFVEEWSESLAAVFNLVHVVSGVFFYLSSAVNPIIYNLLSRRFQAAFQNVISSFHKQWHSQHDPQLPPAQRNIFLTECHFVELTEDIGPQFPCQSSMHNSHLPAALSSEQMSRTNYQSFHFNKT

[4] = target: T1, Neuromedin-U receptor 1 (Homo sapiens) (UniProt Q9HB89); assay: Agonist activity at human NMUR1 expressed in CHO cells assessed as intracellular calcium flux at 1 and 10 nM by Fluo-4 AM dye based fluorometric imaging method relative to 1000 nM human neuromedin U; assay type: functional, cell-based
T1 sequence (whole entry): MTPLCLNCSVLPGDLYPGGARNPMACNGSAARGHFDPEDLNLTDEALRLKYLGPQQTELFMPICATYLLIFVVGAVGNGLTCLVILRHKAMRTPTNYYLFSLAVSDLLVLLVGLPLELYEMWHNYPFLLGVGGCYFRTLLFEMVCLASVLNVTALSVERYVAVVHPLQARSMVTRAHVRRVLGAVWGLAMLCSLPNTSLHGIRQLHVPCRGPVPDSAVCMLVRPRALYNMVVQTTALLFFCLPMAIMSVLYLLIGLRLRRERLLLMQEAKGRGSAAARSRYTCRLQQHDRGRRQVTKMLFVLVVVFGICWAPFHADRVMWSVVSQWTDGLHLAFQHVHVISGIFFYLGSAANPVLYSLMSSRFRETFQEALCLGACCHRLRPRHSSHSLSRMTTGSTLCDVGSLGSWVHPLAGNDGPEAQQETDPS

[5] = Drug metabolism in 25% rat serum assessed as drug recovery at 1 mM incubated for 60 mins at 37 degC by RP-HPLC method; assay type: ADME, cell-free; settings: read-out: Drug recovery; method in brief: as §1
[6] = system: Serum; assay: Drug level in 25% rat serum treated with 1 mM (S)-2-((S)-2-((S)-1-((6S,9S,12S)-1-amino-9-benzyl-1-imino-12-isobutyl-8,11,14-trioxo-16-phenyl-2,7,10,13-tetraazahexadecanecarbonyl)pyrrolidine-2-carboxamido)-5-guanidinopentanamido)succinamide assessed as compound formation at 37 degC by RP-HPLC method; assay type: ADME, cell-free; method in brief: as §1
[7] = system: Serum; assay: Drug metabolism in 25% rat serum assessed as formation of 3-phenylpropionyl-Leu1-Phe2-Arg3-Pro4-Arg5-OH at 1 mM at 37 degC by RP-HPLC method; assay type: ADME, cell-free; settings: 1000 µM; method in brief: as §1
[8] = system: Serum; assay: Drug metabolism in 25% rat serum assessed as cleavage at Arg(5)-Asn(6) site at 1 mM at 37 degC by RP-HPLC method; assay type: ADME, cell-free; settings: 1000 µM; method in brief: as §1
[9] = Drug metabolism in 25% rat serum assessed as drug recovery at 1 mM incubated for 10 mins at 37 degC by RP-HPLC method; assay type: ADME, cell-free; settings: read-out: Drug recovery; method in brief: as §1
[10] = system: Serum; assay: Drug metabolism in 25% rat serum assessed as formation of 3-phenylpropionyl-Leu1-Phe2-OH at 1 mM at 37 degC by RP-HPLC method; assay type: ADME, cell-free; settings: 1000 µM; method in brief: as §1
[11] = system: Serum; assay: Drug metabolism in 25% rat serum assessed as cleavage at Phe(2)-Arg(3) site at 1 mM at 37 degC by RP-HPLC method; assay type: ADME, cell-free; settings: 1000 µM; method in brief: as §1
[12] = system: Serum; assay: Drug metabolism in 25% rat serum assessed as formation of 2-thienylacetyl-Trp1-Phe2-OH at 1 mM at 37 degC by RP-HPLC method; assay type: ADME, cell-free; settings: 1000 µM; method in brief: as §1
[13] = system: Serum; assay: Drug metabolism in 25% rat serum assessed as formation of 2-thienylacetyl-Trp1-Phe2-Arg3-Pro4-Arg5-OH at 1 mM at 37 degC by RP-HPLC method; assay type: ADME, cell-free; settings: 1000 µM; method in brief: as §1
[14] = system: Serum; assay: Retention time in 25% rat serum treated with 1 mM (S)-2-((S)-2-((S)-1-((S)-2-((S)-2-((S)-3-(1H-indol-3-yl)-2-(2-(thiophen-2-yl)acetamido)propanamido)-3-(4-fluorophenyl)propanamido)-5-guanidinopentanoyl)pyrrolidine-2-carboxamido)-5-guanidinopentanamido)succinamide incubated for 10 mins at 37 degC by RP-HPLC method; assay type: ADME, cell-free; method in brief: as §1
[15] = target: T2, Neuromedin-U receptor 1 (Homo sapiens, UniProt Q9HB89); assay: Agonist activity at human NMUR1 expressed in CHO cells assessed as intracellular calcium flux at by Fluo-4 AM dye based fluorometric imaging method; assay type: functional, cell-based
T2 sequence (Q9HB89 whole entry): T1 sequence (whole entry)
Method in brief: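 Dose–response Ca2+ mobilization in CHO cells stably expressing human NMUR1 or NMUR2. Peptides run at 10^-12–10^-6 M with hNMU as reference. EC50 and intrinsic activity derived from the curves. Triplicate determinations.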

[16] = system: Serum; assay: Drug metabolism in 25% rat serum assessed as cleavage at C-terminal Arg-Asn site at 1 mM at 37 degC by RP-HPLC method; assay type: ADME, cell-free; settings: 1000 µM; method in brief: as §1

Compound: O=C(Cc1cccs1)N[C@@H](Cc1c[nH]c2ccccc12)C(=O)N[C@@H](Cc1ccc(F)cc1)C(=O)O
Retention_time [1]: 61.2 min

Compound: O=C(Cc1cccs1)N[C@@H](Cc1c[nH]c2ccccc12)C(=O)N[C@@H](Cc1ccccc1)C(=O)O
Drug metabolism [2]: metabolite_detected

Compound: N=C(N)NCCC[C@H](NC(=O)[C@@H]1CCCN1C(=O)[C@H](CCCNC(=N)N)NC(=O)[C@H](Cc1ccccc1)NC(=O)[C@H](Cc1ccccc1)NC(=O)CCc1ccccc1)C(=O)N[C@@H](CC(N)=O)C(N)=O (Hydrocinnamoyl-FFRPRN-NH2)
Activity [3]: inactive | Activity [4]: inactive

Compound: CC(C)C[C@H](NC(=O)CCc1ccccc1)C(=O)N[C@@H](Cc1ccccc1)C(=O)N[C@@H](CCCNC(=N)N)C(=O)N1CCC[C@H]1C(=O)N[C@@H](CCCNC(=N)N)C(=O)O (Hydrocinnamoyl-LFRPR-OH)
remaining at 1 h, 1000 µM [5]: 56.9% | Drug metabolism [6]: metabolite_detected

Compound: CC(C)C[C@H](NC(=O)CCc1ccccc1)C(=O)N[C@@H](Cc1ccccc1)C(=O)N[C@@H](CCCNC(=N)N)C(=O)N1CCC[C@H]1C(=O)N[C@@H](CCCNC(=N)N)C(=O)N[C@@H](CC(N)=O)C(N)=O (Hydrocinnamoyl-LFRPRN-NH2)
Drug metabolism [7]: metabolite_detected | Drug metabolism [8]: metabolite_detected | remaining at 10 min, 1000 µM [9]: 64% | Drug metabolism [10]: metabolite_detected | Drug metabolism [11]: metabolite_detected | Activity [3]: Active | Activity [4]: Active | Drug metabolism [6]: metabolite_detected

Compound: N=C(N)NCCC[C@H](NC(=O)[C@@H]1CCCN1C(=O)[C@H](CCCNC(=N)N)NC(=O)[C@H](Cc1ccccc1)NC(=O)[C@H](Cc1ccccc1)NC(=O)Cc1ccccc1)C(=O)N[C@@H](CC(N)=O)C(N)=O (PhAc-FFRPRN-NH2)
Activity [3]: inactive | Activity [4]: inactive

Compound: N=C(N)NCCC[C@H](NC(=O)[C@@H]1CCCN1C(=O)[C@H](CCCNC(=N)N)NC(=O)[C@H](Cc1ccccc1)NC(=O)[C@H](Cc1ccccc1)NC(=O)CCc1cccs1)C(=O)N[C@@H](CC(N)=O)C(N)=O (X1-FFRPRN-NH2)
Activity [3]: Active | Activity [4]: Active

Compound: N=C(N)NCCC[C@H](NC(=O)[C@@H]1CCCN1C(=O)[C@H](CCCNC(=N)N)NC(=O)[C@H](Cc1ccccc1)NC(=O)[C@H](Cc1ccccc1)NC(=O)Cc1cccs1)C(=O)N[C@@H](CC(N)=O)C(N)=O ({Acetyl(2-thienyl)}-FFRPRN-NH2)
Activity [3]: Active | Activity [4]: Active

Compound: N=C(N)NCCC[C@H](NC(=O)[C@@H]1CCCN1C(=O)[C@H](CCCNC(=N)N)NC(=O)[C@H](Cc1ccccc1)NC(=O)[C@H](Cc1c[nH]c2ccccc12)NC(=O)Cc1cccs1)C(=O)O ({Acetyl(2-thienyl)}-WFRPR-OH)
Drug metabolism [2]: metabolite_detected | remaining at 1 h, 1000 µM [5]: 44.7%

Compound: N=C(N)NCCC[C@H](NC(=O)[C@@H]1CCCN1C(=O)[C@H](CCCNC(=N)N)NC(=O)[C@H](Cc1cccs1)NC(=O)[C@H](Cc1c[nH]c2ccccc12)NC(=O)Cc1cccs1)C(=O)N[C@@H](CC(N)=O)C(N)=O ({Acetyl(2-thienyl)}-W[2Thi]RPRN-NH2)
Activity [3]: Active | Activity [4]: Active

Compound: N=C(N)NCCC[C@H](NC(=O)[C@@H]1CCCN1C(=O)[C@H](CCCNC(=N)N)NC(=O)[C@H](Cc1ccc(F)cc1)NC(=O)[C@H](Cc1c[nH]c2ccccc12)NC(=O)Cc1cccs1)C(=O)O ({Acetyl(2-thienyl)}-W[Phe(4-F)]RPR-OH)
Retention_time [14]: 43.7 min | remaining at 1 h, 1000 µM [5]: 54%

Compound: N=C(N)NCCC[C@H](NC(=O)[C@@H]1CCCN1C(=O)[C@H](CCCNC(=N)N)NC(=O)[C@H](Cc1ccccc1)NC(=O)[C@H](Cc1ccc2ccccc2c1)NC(=O)CCc1cccnc1)C(=O)N[C@@H](CC(N)=O)C(N)=O ({Propanoyl(3-(3-pyridyl))}-[2Nal]FRPRN-NH2)
Activity [3]: Active

Compound: H-FLFRPRN-NH2
Drug metabolism [8]: metabolite_notdetected | remaining at 10 min, 1000 µM [9]: 37% | Drug metabolism [11]: metabolite_notdetected

Compound: H-FRVDEEFQSPFASQSRGYFLFRPRN-NH2
EC50 [15]: 0.14 nM | Drug metabolism [16]: metabolite_detected

Other lines, results leading:

Drug metabolism [6]: metabolite_detected
Compound: CC(C)C[C@H](NC(=O)CCc1ccccc1)C(=O)N[C@@H](Cc1ccccc1)C(=O)O (Hydrocinnamoyl-Leu-Phe-OH)

Drug metabolism [12]: metabolite_detected | Drug metabolism [8]: metabolite_detected | Drug metabolism [13]: metabolite_detected | remaining at 10 min, 1000 µM [9]: 39.8% | Drug metabolism [11]: metabolite_detected | Activity [3]: Active | Activity [4]: Active
Compound: N=C(N)NCCC[C@H](NC(=O)[C@@H]1CCCN1C(=O)[C@H](CCCNC(=N)N)NC(=O)[C@H](Cc1ccccc1)NC(=O)[C@H](Cc1c[nH]c2ccccc12)NC(=O)Cc1cccs1)C(=O)N[C@@H](CC(N)=O)C(N)=O ({Acetyl(2-thienyl)}-WFRPRN-NH2)

Activity [3]: inactive | Activity [4]: inactive
Compound: N=C(N)NCCC[C@H](NC(=O)[C@@H]1CCCN1C(=O)[C@H](CCCNC(=N)N)NC(=O)[C@H](Cc1c[nH]cn1)NC(=O)[C@H](Cc1c[nH]c2ccccc12)NC(=O)Cc1cccs1)C(=O)N[C@@H](CC(N)=O)C(N)=O ({Acetyl(2-thienyl)}-WHRPRN-NH2)

Activity [3]: inactive | Activity [4]: inactive
Compound: N=C(N)NCCC[C@H](NC(=O)[C@@H]1CCCN1C(=O)[C@H](CCCNC(=N)N)NC(=O)[C@H](Cc1ccncc1)NC(=O)[C@H](Cc1c[nH]c2ccccc12)NC(=O)Cc1cccs1)C(=O)N[C@@H](CC(N)=O)C(N)=O ({Acetyl(2-thienyl)}-W[4Pal]RPRN-NH2)

Activity [3]: Active | Activity [4]: Active
Compound: N=C(N)NCCC[C@H](NC(=O)[C@@H]1CCCN1C(=O)[C@H](CCCNC(=N)N)NC(=O)[C@H](Cc1ccccc1)NC(=O)[C@H](Cc1ccccc1)NC(=O)CCc1cccnc1)C(=O)N[C@@H](CC(N)=O)C(N)=O ({Propanoyl(3-(3-pyridyl))}-FFRPRN-NH2)

Activity [3]: inactive | Activity [4]: inactive
Compound: Ac-FFRPRN-NH2
